Legend:
SNB-19 = assay: Growth inhibition of human SNB19 cells assessed as cell growth at 10^-5 M after 48 hrs by sulforhodamine B assay relative to control; type: functional; conditions: SNB-19, 48 h, read-out: Activity
How it was run: (§1)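 NCI-60 single-dose screen at 10^-5 M. Cells grown in RPMI 1640 with 5% FBS and 2 mM L-glutamine, plated at 5,000–40,000 cells/well according to doubling time, and preincubated 24 h at 37°C, 5% CO2. Compound dissolved in DMSO and added. Exposure 48 h. Adherent cells fixed with cold TCA (10% final), suspension cells with 16% final TCA. Read-out is 0.4% SRB staining, dye solubilised in 10 mM Tris, absorbance at 515 nm. Percent growth is calculated against the time-zero plate and untreated control.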

CCRF-CEM = assay: Growth inhibition of human CCRF-CEM cells assessed as cell growth at 10^-5 M after 48 hrs by sulforhodamine B assay relative to control; type: functional; conditions: read-out: Activity; how it was run: as §1
SF-295 = assay: Growth inhibition of human SF295 cells assessed as cell growth at 10^-5 M after 48 hrs by sulforhodamine B assay relative to control; type: functional; conditions: SF-295, 48 h, read-out: Activity; how it was run: as §1
MDA-MB-468 = assay: Growth inhibition of human MDA-MB-468 cells assessed as cell growth at 10^-5 M after 48 hrs by sulforhodamine B assay relative to control; type: functional; conditions: MDA-MB-468, 48 h, read-out: Activity; how it was run: as §1
T47D = assay: Growth inhibition of human T47D cells assessed as cell growth at 10^-5 M after 48 hrs by sulforhodamine B assay relative to control; type: functional; conditions: read-out: Activity
How it was run: (§2)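 NCI-60 single-dose screen, 10^-5 M final. Cells grown in RPMI 1640 with 5% FBS and 2 mM L-glutamine, seeded at 5,000–40,000 cells/well by doubling time. Preincubated 24 h at 37°C, 5% CO2. Compound in DMSO, diluted in medium with gentamicin, then 48 h exposure. Fixed with cold TCA, SRB stained, A515 read. Percent growth vs untreated control, time-zero plate corrected.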

IGROV-1 = assay: Growth inhibition of human IGROV1 cells assessed as cell growth at 10^-5 M after 48 hrs by sulforhodamine B assay relative to control; type: functional; conditions: IGROV-1, 48 h, read-out: Activity; how it was run: as §1
BT-549 = assay: Growth inhibition of human BT549 cells assessed as cell growth at 10^-5 M after 48 hrs by sulforhodamine B assay relative to control; type: functional; conditions: BT-549, 48 h, read-out: Activity; how it was run: as §1
786-0 = assay: Growth inhibition of human 786-0 cells assessed as cell growth at 10^-5 M after 48 hrs by sulforhodamine B assay relative to control; type: functional; conditions: 786-0, 48 h, read-out: Activity; how it was run: as §1
M14 = assay: Growth inhibition of human M14 cells assessed as cell growth at 10^-5 M after 48 hrs by sulforhodamine B assay relative to control; type: functional; conditions: M14, 48 h, read-out: Activity; how it was run: as §1
SK-MEL-5 = assay: Growth inhibition of human SK-MEL-5 cells assessed as cell growth at 10^-5 M after 48 hrs by sulforhodamine B assay relative to control; type: functional; conditions: SK-MEL-5, 48 h, read-out: Activity; how it was run: as §1
RXF 393 = assay: Growth inhibition of human RXF393 cells assessed as cell growth at 10^-5 M after 48 hrs by sulforhodamine B assay relative to control; type: functional; conditions: RXF 393, 48 h, read-out: Activity; how it was run: as §1
[1] = target: Mitogen-activated protein kinase 1 (Homo sapiens, UniProt P28482); assay: Inhibition of human MAPK1
Mitogen-activated protein kinase 1, sequence (P28482 whole entry): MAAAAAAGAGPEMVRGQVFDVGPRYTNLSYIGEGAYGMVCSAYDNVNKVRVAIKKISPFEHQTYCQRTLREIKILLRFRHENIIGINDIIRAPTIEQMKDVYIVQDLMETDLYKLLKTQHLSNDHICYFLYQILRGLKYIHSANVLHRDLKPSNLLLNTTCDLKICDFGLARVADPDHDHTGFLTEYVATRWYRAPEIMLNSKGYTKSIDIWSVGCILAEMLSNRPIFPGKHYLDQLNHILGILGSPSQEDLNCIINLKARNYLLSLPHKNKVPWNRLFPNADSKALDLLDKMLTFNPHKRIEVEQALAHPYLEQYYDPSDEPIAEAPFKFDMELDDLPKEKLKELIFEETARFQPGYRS

NCI-H460 = assay: Growth inhibition of human NCI-H460 cells assessed as cell growth at 10^-5 M after 48 hrs by sulforhodamine B assay relative to control; type: functional; conditions: NCI-H460, 48 h, read-out: Activity; how it was run: as §1
SK-MEL-28 = assay: Growth inhibition of human SK-MEL-28 cells assessed as cell growth at 10^-5 M after 48 hrs by sulforhodamine B assay relative to control; type: functional; conditions: SK-MEL-28, 48 h, read-out: Activity; how it was run: as §1
HOP-92 = assay: Growth inhibition of human HOP92 cells assessed as cell growth at 10^-5 M after 48 hrs by sulforhodamine B assay relative to control; type: functional; conditions: HOP-92, 48 h, read-out: Activity; how it was run: as §1
SNB-75 = assay: Growth inhibition of human SNB75 cells assessed as cell growth at 10^-5 M after 48 hrs by sulforhodamine B assay relative to control; type: functional; conditions: SNB-75, 48 h, read-out: Activity; how it was run: as §1
A549 = assay: Growth inhibition of human A549 cells assessed as cell growth at 10^-5 M after 48 hrs by sulforhodamine B assay relative to control; type: functional; conditions: A549, 48 h, read-out: Activity; how it was run: as §1
SW-620 = assay: Growth inhibition of human SW620 cells assessed as cell growth at 10^-5 M after 48 hrs by sulforhodamine B assay relative to control; type: functional; conditions: SW-620, 48 h, read-out: Activity; how it was run: as §2
OVCAR-4 = assay: Growth inhibition of human OVCAR4 cells assessed as cell growth at 10^-5 M after 48 hrs by sulforhodamine B assay relative to control; type: functional; conditions: OVCAR-4, 48 h, read-out: Activity; how it was run: as §1
[2] = Growth inhibition of human NCI-ADR-RES cells assessed as cell growth at 10^-5 M after 48 hrs by sulforhodamine B assay relative to control; type: functional; conditions: read-out: Activity; how it was run: as §1
ACHN = assay: Growth inhibition of human ACHN cells assessed as cell growth at 10^-5 M after 48 hrs by sulforhodamine B assay relative to control; type: functional; conditions: read-out: Activity; how it was run: as §1
NCI-H226 = assay: Growth inhibition of human NCI-H226 cells assessed as cell growth at 10^-5 M after 48 hrs by sulforhodamine B assay relative to control; type: functional; conditions: NCI-H226, 48 h, read-out: Activity; how it was run: as §1

SMILES: Cc1ccc(-c2csc(=N)n2CC(=O)N2CCOCC2)cc1
- growth at 10 µM (SNB-19): 106%
- growth at 10 µM (CCRF-CEM): 101%
- growth at 10 µM (SF-295): 83.6%
- growth at 10 µM (MDA-MB-468): 106%
- growth at 10 µM (T47D): 97.4%
- growth at 10 µM (IGROV-1): 112%
- growth at 10 µM (BT-549): 99.3%
- growth at 10 µM (786-0): 97.9%
- growth at 10 µM (M14): 110%
- growth at 10 µM (SK-MEL-5): 98.2%
- growth at 10 µM (RXF 393): 94.5%
- Ki [1]: 9.78 µM
- growth at 10 µM (NCI-H460): 108%
- growth at 10 µM (SK-MEL-28): 108%
- growth at 10 µM (HOP-92): 68.3%
- growth at 10 µM (SNB-75): 90.6%
- growth at 10 µM (A549): 94.1%
- growth at 10 µM (SW-620): 114%
- growth at 10 µM (OVCAR-4): 102%
- growth at 10 µM [2]: 94.4%
- growth at 10 µM (ACHN): 97.5%
- growth at 10 µM (NCI-H226): 94.3%

SMILES: CN1CCN(C(=O)Cn2c(-c3ccccc3)csc2=N)CC1
- growth at 10 µM (SNB-19): 93.7%
- growth at 10 µM (CCRF-CEM): 97.6%
- growth at 10 µM (SF-295): 65.9%
- growth at 10 µM (MDA-MB-468): 97.6%
- growth at 10 µM (T47D): 78%
- growth at 10 µM (IGROV-1): 93.2%
- growth at 10 µM (BT-549): 92.6%
- growth at 10 µM (786-0): 101%
- growth at 10 µM (M14): 94.2%
- growth at 10 µM (SK-MEL-5): 88.2%
- growth at 10 µM (RXF 393): 97.3%
- Ki [1]: 4.89 µM
- growth at 10 µM (NCI-H460): 99.1%
- growth at 10 µM (SK-MEL-28): 100%
- growth at 10 µM (HOP-92): 73.8%
- growth at 10 µM (SNB-75): 56.5%
- growth at 10 µM (A549): 92%
- growth at 10 µM (SW-620): 96.1%
- growth at 10 µM (OVCAR-4): 88.4%
- growth at 10 µM [2]: 92.6%
- growth at 10 µM (ACHN): 81.2%
- growth at 10 µM (NCI-H226): 85.2%

Reference: ChEMBL document CHEMBL2434944, “Novel acetamidothiazole derivatives: synthesis and in vitro anticancer evaluation” (Eur J Med Chem, 2013)
